Wee1 stabilizer = Wee1 degradation inhibitors, primary screen, cell-based, HeLa, Wee1K328M-luciferase, luminescence. HeLa Luc-Wee1K328M stability; 100% = proteasome inhibitor MG132 effect. reporter increase, % at 5 µM. 220,000 compounds, 1.2% hits. AID 1321, 2008;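 active = activation above the mean of all tested compounds plus 3 SD, set per screening run, cut at about 8.8% in these data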;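 note: cells exposed to compound for 20 h before luminescence read; 0% = DMSO alone and 100% = MG132 at 30 µM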
Runt-SMMHC FRET = inhibitors of RUNX1 Runt–CBFb-SMMHC binding, primary screen, biochemical, FRET, Cerulean-Runt, Venus-CBFb-SMMHC, uHTS. AID 1434, 2008. 220,000 compounds, 0.74% hits. Runt-related transcription factor 1 (Homo sapiens) + Core-binding factor subunit beta …. inhibition, % at 20 µM. Cerulean-Runt/Venus-CBFb-SMMHC FRET ratio 530/480, 1 h;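 active = mean inhibition across duplicate retests at 20 µM reaching about 50%, limit read from the data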;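 note: 0% = DMSO wells and 100% = wells with excess untagged CBFb-SMMHC; inhibitors lower the FRET ratio by blocking Runt binding to CBFb-SMMHC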
Target sequence (Q01196 whole entry, looked up): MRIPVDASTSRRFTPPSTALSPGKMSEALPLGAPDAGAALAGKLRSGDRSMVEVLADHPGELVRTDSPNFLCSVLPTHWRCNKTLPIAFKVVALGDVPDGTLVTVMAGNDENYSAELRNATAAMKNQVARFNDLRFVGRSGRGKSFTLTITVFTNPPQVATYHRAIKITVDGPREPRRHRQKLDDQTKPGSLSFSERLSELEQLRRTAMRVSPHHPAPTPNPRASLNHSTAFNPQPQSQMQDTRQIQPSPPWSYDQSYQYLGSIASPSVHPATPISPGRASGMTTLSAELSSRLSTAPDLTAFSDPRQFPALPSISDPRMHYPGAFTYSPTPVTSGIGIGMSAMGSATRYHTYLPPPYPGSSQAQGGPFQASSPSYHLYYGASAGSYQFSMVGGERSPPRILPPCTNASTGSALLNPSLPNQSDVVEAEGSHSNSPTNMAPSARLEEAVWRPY
Target sequence (Q13951 whole entry, looked up): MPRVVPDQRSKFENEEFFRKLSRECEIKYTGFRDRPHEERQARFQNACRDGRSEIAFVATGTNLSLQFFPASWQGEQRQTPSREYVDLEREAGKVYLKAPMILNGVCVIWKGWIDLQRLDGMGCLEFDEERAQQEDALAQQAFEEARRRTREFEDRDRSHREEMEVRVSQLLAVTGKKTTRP
PHOSPHO1 inh = PubChem AID 1565 | recombinant PHOSPHO1, absorbance phosphatase assay | inhibition, % at 13.3 µM | 290,000 compounds, 1.1% hits; in the data active = inhibition above about 60%
Runt-CBFb FRET = inhibitors of RUNX1 Runt–CBFb binding, primary screen, biochemical, FRET, Cerulean-Runt, Venus-CBFb, uHTS; Runt-related transcription factor 1 (Homo sapiens) + Core-binding factor subunit beta …; Cerulean-Runt/Venus-CBFb FRET ratio 530/480, 1 h; inhibition, % at 20 µM; 220,000 compounds, 0.46% hits; AID 1496, 2009;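 active = inhibition over about 50% at 20 µM in the single-dose screen, limit read from the data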;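 note: 0% = DMSO wells and 100% = excess unlabeled CBFb competitor control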
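test system = Cerulean-tagged RUNX1 Runt domain (FRET donor) fusion protein | reagent = Venus-CBFb binding partner, 100 nM | incubation = protein complex preformed 1 h, compound exposure 1 h, room temperature, dark | detection = FRET fluorescence | read-out basis = loss of energy transfer signal | controls = 5 µM unlabeled CBFb as full-inhibition high control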
RanGTP-Imp inh = inhibitors of RanGTP-importin-beta interaction, primary screen, biochemical, FRET, CFP-Ran, YFP-importin-beta, homogeneous; Ran GTPase (GTP-bound) - importin-beta complex; inhibition, % (no concentration beside the values); cell-free CFP-Ran/YFP-importin-beta FRET ratio; 300,000 compounds, 1.1% hits; AID 2216, 2009;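 active = more than half of the replicate wells show a fall in the fluorescence ratio signal beyond about 16%, limit read from the data, passing the limit was not always enough; inconclusive = exactly half of the replicate wells pass the set limit; inactive = fewer than half of replicates pass the limit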;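 note: 0% = DMSO wells and 100% = Ran loaded with GDP instead of GTP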
HMGR II inh = inhibitors of E. faecalis class II HMGR, primary screen, biochemical, Enterococcus faecalis; purified E. faecalis HMGR, NADPH absorbance 340 nm kinetic; inhibition, % at 10 µM; 190,000 compounds, 0.41% hits; AID 1066, 2008;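 active = inhibition above a set limit, the median over all tested compounds plus 3 SD, cut at about 9.5% in these data; inconclusive = no clear call, values can overlap the other calls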;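 note: enzyme runs in reverse so mevalonate oxidation gives rising NADPH absorbance; 0% = complete reaction with DMSO and 100% = background rate lacking mevalonate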
Active calls of the source: *; ? = inconclusive; . = no result shown. Rows were chosen to be rich in hits. Some 3.4% of all compounds tested hit in one or more screens of this group.

SMILES	Wee1 stabilizer	Runt-SMMHC FRET	PHOSPHO1 inh	Runt-CBFb FRET	RanGTP-Imp inh	HMGR II inh
CCOc1ccc(Oc2ccccc2NC(=O)CN2C(=O)NC3(CCCC3)C2=O)cc1	.	.	.	.	4	.
O=c1c2cc(N3CCOCC3)ccc2[nH]c(=S)n1Cc1ccc(Cl)cc1	2	-10	82*	2	-3	-3
CC(=O)c1ccc(S(=O)c2ccccc2)cc1 (stereo unspecified)	-1	0	29	2	1	3
Oc1ccc(Br)cc1/C=N/n1c(-c2ccccc2)n[nH]c1=S	.	.	.	.	18*	.
CCOC(=O)N1CCN(c2ncnc3c2[nH]c2ccc(OC)cc23)CC1	1	-2	-5	-2	1	-1
CN1CCN(C(=O)c2ccccc2NC(=O)Cc2ccccc2)CC1	10*	-2	20	-1	2	-3
CN(CCC1CCOCC1)C(=O)C1CCC(=O)N(CCc2cccc(F)c2)C1 (stereo unspecified)	.	.	3	.	4	.
CCCCCC(=O)Nc1nc(C)c(-c2csc(Nc3cc(Cl)ccc3C)n2)s1	-1	0	70*	4	-6	-2
O=C(CCc1nnc(CCCCc2ccccc2)o1)NCCN1CCCCC1=O	-3	-1	60*	-1	2	-5
COc1cccc(CNS(=O)(=O)c2c(C)[nH]c(C)c2C(=O)N2CCCC2)c1	.	.	34	.	0	.
Cc1ccc(CNC(=O)c2cc3c(=O)n4ccccc4nc3n(Cc3ccco3)c2=N)cc1	.	39	-17	88*	78*	.
CN1CCCC1CCNc1ccc2sc3ccccc3c(=O)c2c1 (stereo unspecified)	.	.	.	.	-193	.
CCC(C)(C)C1CCc2[nH]nc(C(=O)N/N=C(\C)c3ccco3)c2C1 (stereo unspecified)	-1	0	25	0	-2	.
COc1ccc(NC(=O)c2ccc(COc3ccccc3OC)o2)cc1OC	1	-5	7	-1	13*	2
Cc1cc(-c2n[nH]c(=S)n2CC(C)C)cs1	11*	8	16	9	-2	-5
CCC(=O)Nc1c(S(=O)(=O)c2ccc(C)cc2)c2nc3ccccc3nc2n1C(C)c1ccccc1 (stereo unspecified)	-1	75*	-3	37	4	-1
Cn1c(=O)[nH]c(=O)c2c1nc(N1CCCCC1)n2C/C=N/Nc1ccc(C(=O)O)cc1	-2	0	64*	0	1	.
COc1ccc(CCNC(=O)C(C)Sc2ccccc2)cc1OC (stereo unspecified)	-1	5	60*	0	3	2
O=C1CCC(C(=O)N2CCCC(C(=O)c3ccc4c5c(cccc35)CC4)C2)=NN1 (stereo unspecified)	2	0	-2	0	0	-5
Cc1ccc(S(=O)(=O)N2CCC(C(=O)NCCCN3CCCC3=O)CC2)cc1C	.	.	41	.	5	.
Cc1cccc(CC(=O)Nc2cc(=O)n(C)c(=O)n2C)c1	3	-2	-7	2	-3	-3
CC(NC(=O)c1ccco1)c1nc(-c2ccc(Cl)cc2)no1 (stereo unspecified)	.	.	4	.	2	.
O=C(Nc1ccc([N+](=O)[O-])cn1)c1ccc(Br)o1	10*	3	2	0	1	-3
O=C1C(c2ccccc2)=[N+]([O-])c2ccccc21	.	.	.	.	-1	.
CC(C)N(C(=O)NC(=O)NCC1CCCO1)S(C)(=O)=O (stereo unspecified)	9.5*	-1	5	-2	1	1
Cc1ccc(-n2c(Cc3cccn3C)nnc2SCC(=O)N2CCN(c3ccccc3)CC2)cc1	-3	0	77*	-2	2	3
Cc1ccc(N2CC(O)Cn3c2nc2c3c(=O)[nH]c(=O)n2C)cc1 (stereo unspecified)	.	.	24	.	-1	.
Cc1ccc2nc3nc(NCC4CCCO4)c(C(=O)NC4CCCC4)cc3c(=O)n2c1 (stereo unspecified)	2	63*	-3	19	181*	-5
COc1ccc(NC(=O)c2nc3nc(C)cc(C(F)F)n3n2)cc1OC	4	-4	22	0	0	-1

Bioassay records (PubChem)
